The target in one series is Prothrombin (Homo sapiens, UniProt P00734). Put plainly: The compound was tested for inhibition of human thrombin.
Series [1] concerns the target Tissue-type plasminogen activator (Homo sapiens, UniProt P00750). Put plainly: The compound was tested for inhibition of human tissue plasminogen activator.
The target of another series is Plasma kallikrein (Homo sapiens, UniProt P03952). Briefly: The compound was tested for inhibition of human p-kallikrein.
The target in series [2] is Urokinase-type plasminogen activator (Homo sapiens, UniProt P00749). Briefly: The compound was tested for inhibition of human urokinase type plasminogen activator (microPa).
For a further series, the target named is Coagulation factor X (Homo sapiens, UniProt P00742). Briefly: Binding affinity against human coagulation factor X.
Coagulation factor X, sequence (P00742 41-179 limits assumed): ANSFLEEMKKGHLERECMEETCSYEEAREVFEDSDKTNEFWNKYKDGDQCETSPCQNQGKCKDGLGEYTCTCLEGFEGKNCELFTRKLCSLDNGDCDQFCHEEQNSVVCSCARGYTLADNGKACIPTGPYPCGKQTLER
Coagulation factor X, sequence (P00742 235-488 limits assumed): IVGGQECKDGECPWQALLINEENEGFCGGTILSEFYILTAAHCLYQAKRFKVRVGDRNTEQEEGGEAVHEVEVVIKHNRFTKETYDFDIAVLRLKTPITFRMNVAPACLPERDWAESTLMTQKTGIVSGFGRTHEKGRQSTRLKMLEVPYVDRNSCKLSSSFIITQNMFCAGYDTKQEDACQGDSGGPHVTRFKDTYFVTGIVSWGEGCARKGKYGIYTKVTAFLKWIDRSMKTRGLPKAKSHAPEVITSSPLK
In the next series the target is T1, Coagulation factor VII (Homo sapiens, UniProt P08709).
T1 sequence (P08709 whole entry): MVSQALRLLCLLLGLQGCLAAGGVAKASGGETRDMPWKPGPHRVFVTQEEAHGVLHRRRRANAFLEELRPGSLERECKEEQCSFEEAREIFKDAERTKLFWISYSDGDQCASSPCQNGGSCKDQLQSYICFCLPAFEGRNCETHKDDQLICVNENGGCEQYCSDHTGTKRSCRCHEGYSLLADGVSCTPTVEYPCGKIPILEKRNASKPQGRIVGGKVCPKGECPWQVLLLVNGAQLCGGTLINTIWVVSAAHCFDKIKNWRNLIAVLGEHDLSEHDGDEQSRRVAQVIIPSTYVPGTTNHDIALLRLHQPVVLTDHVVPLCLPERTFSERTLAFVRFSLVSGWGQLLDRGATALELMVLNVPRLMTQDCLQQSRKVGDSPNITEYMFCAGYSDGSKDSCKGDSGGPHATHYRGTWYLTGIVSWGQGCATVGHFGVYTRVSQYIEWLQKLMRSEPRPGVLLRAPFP
Briefly: The compound was tested for inhibition of human coagulation factor VII.

The next series concerns the target Trypsin (Homo sapiens, UniProt P07477+P07478+P35030). Put plainly: The compound was tested for inhibition of human trypsin. The class given is protein assay.
A short description of series [3]: Plasma clearance of compound in Sprague-Dawley Rat (Wt 294) was determined after iv administration at a dose of 2 mg/kg. The class given is ADME, organism-based. Particulars: read-out: Clp. More on the design: dose 2 mg/kg, route intravenous. Put shortly:
(§1)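 Male Sprague-Dawley rats, three per group, received a single IV tail-vein bolus in 40% PEG400/H2O (1 or 2 mg/mL). Jugular blood was drawn into heparin at several times up to 24 h. Plasma was held at −80 °C, then assayed by LC-MS/MS against standard curves of 1–10000 ng/mL (LOQ 6 ng/mL). Parameters are mean ± SD; AUC runs 0 to infinity; volume of distribution is central compartment.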

Series [4] is described as follows: Volume of distribution in Sprague-Dawley Rat (Wt 294) was determined after iv administration at a dose of 2 mg/kg. The series is classed as ADME, organism-based. More on the design: dose 2 mg/kg, route intravenous. Particulars: in vivo, read-out: Vc. Put shortly:
as §1

Series [5] in a line: Volume of distribution at steady state in Sprague-Dawley Rat (Wt 294) was determined after iv administration at a dose of 2 mg/kg. The class given is ADME, organism-based. More on the design: dose 2 mg/kg, route intravenous. Particulars: in vivo, read-out: Vss. Put shortly: as §1
A short description of series [6]: Mean residence time of compound in Sprague-Dawley Rat (Wt 294) was determined after iv administration at a dose of 2 mg/kg. The series is classed as ADME, organism-based. Also on record: dose 2 mg/kg, route intravenous. Particulars: in vivo. Put shortly:
as §1

The nature of series [7]: terminal half-life in Sprague-Dawley Rat (Wt 294) was determined after iv administration at a dose of 2 mg/kg. The class given is ADME, organism-based. More on the design: dose 2 mg/kg, route intravenous. Particulars: in vivo. In outline:
as §1

For series [8], the system named is Rattus norvegicus. Briefly: Integrated area under the plasma concentration in Sprague-Dawley Rat (Wt 294) was determined after iv administration at a dose of 2 mg/kg. The series is classed as ADME, organism-based. More on the design: dose 2 mg/kg, route intravenous. Particulars: in vivo. In outline:
as §1

Series [9] is described as follows: terminal half-life in Sprague-Dawley Rat (Wt 286) was determined after iv administration at a dose of 1 mg/kg. The series is classed as ADME, organism-based. Also on record: dose 1 mg/kg, route intravenous. Particulars: in vivo. In outline: as §1
The nature of series [10]: Volume of distribution in Sprague-Dawley Rat (Wt 286) was determined after iv administration at a dose of 1 mg/kg. More on the design: dose 1 mg/kg, route intravenous. Particulars: in vivo, read-out: Vc. The class given is ADME, organism-based. Put shortly: as §1
A short description of series [11]: mean residence time in Sprague-Dawley Rat (Wt 286) was determined after iv administration at a dose of 1 mg/kg. The class given is ADME, organism-based. More on the design: dose 1 mg/kg, route intravenous. Particulars: in vivo. In outline:
as §1

Series [12] in a line: Plasma clearance of compound in Sprague-Dawley Rat (Wt 286) was determined after iv administration at a dose of 1 mg/kg. The series is classed as ADME, organism-based. More on the design: dose 1 mg/kg, route intravenous. Particulars: read-out: Clp. Put shortly:
as §1

The test system of series [13] is Rattus norvegicus. Briefly: Area undercurve in Sprague-Dawley Rat (Wt 286) was determined after iv administration at a dose of 1 mg/kg. The class given is ADME, organism-based. More on the design: dose 1 mg/kg, route intravenous. Particulars: in vivo. Put shortly: as §1
Series [14] is described as follows: Volume of distribution at steady state in Sprague-Dawley Rat (Wt 286) was determined after iv administration at a dose of 1 mg/kg. Particulars: in vivo, read-out: Vss. The series is classed as ADME, organism-based. More on the design: dose 1 mg/kg, route intravenous. Put shortly: as §1

Plasma kallikrein, sequence (P03952 20-390 limits assumed): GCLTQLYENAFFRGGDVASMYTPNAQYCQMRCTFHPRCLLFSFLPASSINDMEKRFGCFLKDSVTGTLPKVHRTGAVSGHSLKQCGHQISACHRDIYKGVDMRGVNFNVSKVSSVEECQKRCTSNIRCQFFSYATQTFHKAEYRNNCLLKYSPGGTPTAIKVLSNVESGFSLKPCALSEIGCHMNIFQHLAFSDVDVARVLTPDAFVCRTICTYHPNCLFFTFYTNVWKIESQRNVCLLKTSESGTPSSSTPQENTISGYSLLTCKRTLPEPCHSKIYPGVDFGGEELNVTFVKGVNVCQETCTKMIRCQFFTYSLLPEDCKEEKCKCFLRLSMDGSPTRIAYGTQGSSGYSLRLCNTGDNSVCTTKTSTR
Plasma kallikrein, sequence (P03952 391-638 limits assumed): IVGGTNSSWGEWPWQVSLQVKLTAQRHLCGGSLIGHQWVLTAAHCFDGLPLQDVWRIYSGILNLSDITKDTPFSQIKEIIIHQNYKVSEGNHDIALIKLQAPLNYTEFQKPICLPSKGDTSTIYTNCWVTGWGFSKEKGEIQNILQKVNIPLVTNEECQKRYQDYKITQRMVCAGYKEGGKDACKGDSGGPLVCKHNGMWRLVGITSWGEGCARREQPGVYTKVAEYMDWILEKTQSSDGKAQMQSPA
Tissue-type plasminogen activator, sequence (P00750 whole entry): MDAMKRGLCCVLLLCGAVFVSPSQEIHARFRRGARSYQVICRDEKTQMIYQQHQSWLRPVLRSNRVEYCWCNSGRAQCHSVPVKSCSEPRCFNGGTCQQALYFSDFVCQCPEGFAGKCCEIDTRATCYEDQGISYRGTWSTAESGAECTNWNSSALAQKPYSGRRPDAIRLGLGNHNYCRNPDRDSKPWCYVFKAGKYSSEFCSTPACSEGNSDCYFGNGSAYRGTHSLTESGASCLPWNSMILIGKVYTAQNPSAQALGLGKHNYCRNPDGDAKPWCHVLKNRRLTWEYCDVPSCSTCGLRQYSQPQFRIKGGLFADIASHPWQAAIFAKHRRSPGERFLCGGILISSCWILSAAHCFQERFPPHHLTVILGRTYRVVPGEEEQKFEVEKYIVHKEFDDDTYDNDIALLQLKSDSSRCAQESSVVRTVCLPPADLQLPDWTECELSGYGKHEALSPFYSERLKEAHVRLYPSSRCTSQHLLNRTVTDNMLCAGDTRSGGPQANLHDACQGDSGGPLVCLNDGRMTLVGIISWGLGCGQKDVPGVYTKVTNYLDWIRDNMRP

The Ki is the equilibrium dissociation constant of an inhibitor or competing ligand from its target. A higher Ki goes with lower affinity. On to `N=C(N)c1ccc2[nH]c(-c3cccc(-c4ccccc4)c3O)cc2c1Cl`, for which the inhibition constant Ki is 65 µM on Prothrombin; 3.3 µM in series [1]; 1.3 µM at Plasma kallikrein; 0.49 µM in [2]; 5.2 µM at Coagulation factor X; 5.5 µM at Coagulation factor VII. This molecule also showed a Ki on Trypsin of 4.7 µM.

On to `COc1cc2[nH]c(-c3cccc(-c4ccccc4)c3O)cc2cc1C(=N)N`, for which the Ki was over 75 µM at Prothrombin; 0.6 µM at Plasma kallikrein; 0.36 µM in series [2]; 26 µM at Coagulation factor X; 16 µM on Coagulation factor VII; 14 µM at Trypsin.

For `Cc1cc2[nH]c(-c3cccc(-c4ccccc4)c3O)cc2cc1C(=N)N`, the Ki was over 75 µM on Prothrombin; 39 µM in series [1]; 4.8 µM on Plasma kallikrein; 0.1 µM in series [2]; over 75 µM at Coagulation factor X; 7 µM at Coagulation factor VII. The molecule also gave an inhibitory constant (Ki) at Trypsin of 1.6 µM.

For `N=C(N)c1cc2cc(-c3cccc(-c4ccccc4)c3O)[nH]c2cc1O`, the Ki at Prothrombin is over 75 µM; on Plasma kallikrein, 1.3 µM; on Coagulation factor X, over 75 µM; at Coagulation factor VII it was over 75 µM; on Trypsin, 50 µM.

For the molecule `N=C(N)c1cc2cc(-c3cccc(-c4ccccc4)c3O)[nH]c2cc1F`, the Ki was 7.5 µM on Prothrombin, 0.11 µM on Plasma kallikrein, 0.75 µM on Coagulation factor VII and 1.1 µM at Trypsin.

As a reminder, the MRT is a mean duration of stay, worked out from the concentration-time curve. The half-life is the time in which the quantity being followed falls by half. A lower half-life goes with rapid decline. The term AUC denotes the area under the concentration-time curve, a measure of exposure. Regarding `N=C(N)c1cc2cc(-c3cccc(-c4ccccc4)c3O)[nH]c2cc1Cl`, the clearance in series [3] came out at 59 mL/min/kg. In addition, the results for the Vd in series [4] and in series [5] were 0.346 L/kg and 7.7 L/kg, respectively. Further, the MRT in series [6] was 2.17 h. Moreover, the half-life in [7] stood at 3.15 h. This molecule also registered an AUC with Rattus norvegicus [8] of 1.42 µM·h.

On to `N=C(N)c1ccc2[nH]c(-c3cccc(-c4ccccc4)c3O)cc2c1`, for which, in series [9], the half-life came out at 1.7 h. The Ki at Plasma kallikrein is 0.0019 µM; at Coagulation factor VII, 0.16 µM; at Trypsin, 0.13 µM. The Vd in series [10] amounted to 1.56 L/kg; in [14] it was 11.9 L/kg. For the same molecule, in [11], the MRT was 1.77 h. Moreover, in [12], the clearance turned out to be 121 mL/min/kg. The molecule also yielded an AUC with Rattus norvegicus [13] of 0.4 µM·h.

For the origin of these results see ChEMBL document CHEMBL1134679, “Exploiting subsite S1 of trypsin-like serine proteases for selectivity: potent and selective inhibitors of urokinase-type plasminogen activator” (J Med Chem, 2001).
